Experiment [1] relates to Staphylococcus aureus. As to the kind of experiment: Antibacterial activity against 5 x 10^5 CFU/ml epidemic methicillin-resistant Staphylococcus aureus EMRSA-15 after 18 hrs by MTT assay. In kind it is functional. The following applies: EMRSA-15, 18 h. The method, boiled down: (§1)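 Strains grown on nutrient agar 24 h at 37 °C; inoculum adjusted to 0.5 McFarland in normal saline. Compounds dissolved in DMSO, diluted in Mueller-Hinton broth to a 512 μg/mL starting concentration, then two-fold serially diluted in MHB supplemented with Mg2+ (10 mg/L) and Ca2+ (20 mg/L). Incubated 18 h at 37 °C; MIC read as lowest concentration with no visible growth, confirmed by MTT (20 min, 37 °C). Triplicates.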
(In general: Tetrazolium dyes change colour on reduction, which living cells bring about.)

The test system of experiment [2] is Staphylococcus aureus. The experiment in a line: Antibacterial activity against 5 x 10^5 CFU/ml epidemic methicillin-resistant Staphylococcus aureus EMRSA-16 after 18 hrs by MTT assay. It is filed as functional. The following applies: EMRSA-16, 18 h. An outline of the steps: as §1
The subject of experiment [3] is Staphylococcus aureus. As to the kind of experiment: Antibacterial activity against 5 x 10^5 CFU/ml macrolide-resistant Staphylococcus aureus RN4220 expressing MsrA macrolide efflux protein after 18 hrs by MTT assay. It is filed as functional. The following applies: RN4220, 18 h. An outline of the steps:
as §1

Experiment [4] has as its system Staphylococcus aureus. The experiment in a line: Antibacterial activity against 5 x 10^5 CFU/ml multi-drug-resistant Staphylococcus aureus SA1199B expressing NorA quinolone efflux protein after 18 hrs by MTT assay. In kind it is functional. An outline of the steps: as §1
For experiment [5], the system named is Staphylococcus aureus. The experiment in a line: Antibacterial activity against 5 x 10^5 CFU/ml multi-drug-resistant Staphylococcus aureus XU212 expressing TetK tetracycline efflux protein after 18 hrs by MTT assay. In kind it is functional. The settings on record: XU212, 18 h. An outline of the steps: as §1
Experiment [6] deals with Staphylococcus aureus. As to the kind of experiment: Antibacterial activity against 5 x 10^5 CFU/ml Staphylococcus aureus ATCC 25923 after 18 hrs by MTT assay. The settings on record: ATCC 25923, 18 h.

In brackets after ≈: the same amount, converted by molar mass.

For orientation: MIC means the lowest concentration found to suppress growth. Lower therefore signals a more susceptible organism.

As to `C/C1=C\C[C@@]2(C)CC[C@@](O)(C(C)C)[C@@H]2CC/C(C)=C/CC1`, the minimal inhibitory concentration (MIC) in experiment [1] stood at 8 µg/mL (≈ 27.5 µM); in experiment [2] it was 8 µg/mL (≈ 27.5 µM); in experiment [3], 8 µg/mL (≈ 27.5 µM); in experiment [4], 16 µg/mL (≈ 55.1 µM); in experiment [5], 16 µg/mL (≈ 55.1 µM); in experiment [6], 8 µg/mL (≈ 27.5 µM).
Regarding `C=C(C)[C@H]1CC[C@]2(C)C[C@@H]3O[C@@]3(C)CC/C=C(\C)CC[C@@H]12`, the minimum inhibitory concentration (MIC) in experiment [1] was above 128 µg/mL; in experiment [2], 32 µg/mL (≈ 111 µM); in experiment [3], above 128 µg/mL; in experiment [4], above 128 µg/mL; in experiment [5], above 128 µg/mL; in experiment [6], above 128 µg/mL.
For the molecule `CCn1cc(C(=O)O)c(=O)c2cc(F)c(N3CCNCC3)cc21` [NORFLOXACIN], the MIC in experiment [1] was found to be 0.5 µg/mL (≈ 1.57 µM); in experiment [2], 128 µg/mL (≈ 401 µM); in experiment [3], 0.5 µg/mL (≈ 1.57 µM); in experiment [4], 32 µg/mL (≈ 100 µM); in experiment [5], 8 µg/mL (≈ 25.1 µM); in experiment [6], 0.5 µg/mL (≈ 1.57 µM).
Turning to `C=C(C)[C@H]1CC(=O)[C@]2(C)C/C=C(/C)CC[C@@H]3O[C@@]3(C)CC[C@@H]12`, the minimum inhibitory concentration (MIC) in experiment [1], in experiment [2], in experiment [3], in experiment [4], in experiment [5] and in experiment [6] was above 128 µg/mL in each case.
As to `C=C(C)[C@H]1CC(=O)[C@]2(C)C/C=C(/C)CC/C=C(\C)CC[C@@H]12`, the MIC in experiment [1], in experiment [2], in experiment [3], in experiment [4], in experiment [5] and in experiment [6] was above 128 µg/mL throughout.
For `C=C(C)[C@H]1CC(=O)[C@]2(C)C/C=C(\C)CC[C@@H]3O[C@@]3(C)CC[C@@H]12`, the MIC in experiment [1], in experiment [2], in experiment [3], in experiment [4], in experiment [5] and in experiment [6] was above 128 µg/mL in each case.
With `C=C(C)[C@H]1C[C@H](OC(C)=O)[C@]2(C)C[C@@H]3O[C@@]3(C)CC/C=C(\C)CC[C@@H]12`, the minimum inhibitory concentration (MIC) in experiment [1] was 128 µg/mL (≈ 369 µM); in experiment [2] it was 32 µg/mL (≈ 92.3 µM); in experiment [3] it was 64 µg/mL (≈ 185 µM); in experiment [4] it was 64 µg/mL (≈ 185 µM); in experiment [5] it was 128 µg/mL (≈ 369 µM); in experiment [6], 32 µg/mL (≈ 92.3 µM).
As for `C=C(C)[C@H]1CC[C@]2(C)C/C=C(\C)CC[C@@H]3O[C@@]3(C)CC[C@@H]12`, the MIC in experiment [1] is 128 µg/mL (≈ 444 µM); in experiment [2] it was 4 µg/mL (≈ 13.9 µM); in experiment [3] it was above 128 µg/mL; in experiment [4], above 128 µg/mL; in experiment [5], above 128 µg/mL; in experiment [6] it was above 128 µg/mL.
As for `C=C(C)[C@H]1CC(=O)[C@]2(C)C[C@@H]3O[C@@]3(C)CC/C=C(\C)CC[C@@H]12`, the MIC is above 128 µg/mL in experiment [1]; above 128 µg/mL in experiment [2]; 128 µg/mL (≈ 423 µM) in experiment [3]; above 128 µg/mL in experiment [4]; above 128 µg/mL in experiment [5]; above 128 µg/mL in experiment [6].
With `C=C(C)[C@H]1C[C@H](O)[C@]2(C)C/C=C(\C)CC/C=C(\C)CC[C@@H]12`, the MIC was determined as 64 µg/mL (≈ 222 µM) in experiment [1]; 8 µg/mL (≈ 27.7 µM) in experiment [2]; 64 µg/mL (≈ 222 µM) in experiment [3]; 32 µg/mL (≈ 111 µM) in experiment [4]; 64 µg/mL (≈ 222 µM) in experiment [5]; 128 µg/mL (≈ 444 µM) in experiment [6].
For the molecule `C/C1=C\C[C@@]2(C)CC[C@H](C(C)(C)O)[C@@H]2CC/C(C)=C/CC1`, the minimal inhibitory concentration (MIC) stood at 32 µg/mL (≈ 110 µM) in experiment [1]; 8 µg/mL (≈ 27.5 µM) in experiment [2]; 64 µg/mL (≈ 220 µM) in experiment [3]; 32 µg/mL (≈ 110 µM) in experiment [4]; 64 µg/mL (≈ 220 µM) in experiment [5]; 32 µg/mL (≈ 110 µM) in experiment [6].
Regarding `C=C(C)[C@H]1C[C@@H](O)[C@]2(C)C/C=C(\C)CC/C=C(\C)CC[C@@H]12`, the minimum inhibitory concentration (MIC) came to 2 µg/mL (≈ 6.93 µM) in experiment [1]; 2 µg/mL (≈ 6.93 µM) in experiment [2]; 4 µg/mL (≈ 13.9 µM) in experiment [3]; 2 µg/mL (≈ 6.93 µM) in experiment [4]; 4 µg/mL (≈ 13.9 µM) in experiment [5]; 4 µg/mL (≈ 13.9 µM) in experiment [6].
As to `C=C(C)[C@H]1CC[C@]2(C)C/C=C(\C)CC/C=C(\C)CC[C@@H]12`, the minimum inhibitory concentration (MIC) in experiment [1] is 128 µg/mL (≈ 470 µM); in experiment [2], 16 µg/mL (≈ 58.7 µM); in experiment [3], 128 µg/mL (≈ 470 µM); in experiment [4], 128 µg/mL (≈ 470 µM); in experiment [5], 128 µg/mL (≈ 470 µM); in experiment [6], 64 µg/mL (≈ 235 µM).
Regarding `CC(=O)O[C@H]1C/C(C)=C/CC[C@@H](C)/C=C/[C@@]2(C)CC[C@@H](C(C)(C)O)[C@H]12`, the minimal inhibitory concentration (MIC) in experiment [1] was above 128 µg/mL; in experiment [2], 64 µg/mL (≈ 184 µM); in experiment [3], above 128 µg/mL; in experiment [4], above 128 µg/mL; in experiment [5], above 128 µg/mL; in experiment [6], above 128 µg/mL.
With `C=C(C)[C@H]1C[C@H](OC(C)=O)[C@]2(C)C/C=C(\C)CC/C=C(\C)CC[C@@H]12`, the MIC in experiment [1], in experiment [2], in experiment [3], in experiment [4], in experiment [5] and in experiment [6] was above 128 µg/mL throughout.
As for `C=C(C)[C@H]1CC(=O)[C@]2(C)C/C=C(\C)CC/C=C(\C)CC[C@@H]12`, the minimum inhibitory concentration (MIC) is above 128 µg/mL in experiment [1]; 16 µg/mL (≈ 55.9 µM) in experiment [2]; above 128 µg/mL in experiment [3]; 128 µg/mL (≈ 447 µM) in experiment [4]; above 128 µg/mL in experiment [5]; above 128 µg/mL in experiment [6].
On to `C/C1=C\CC[C@@H](C)/C=C/[C@@]2(C)CC[C@@H](C(C)(C)O)[C@@H]2CC1`, for which the MIC was determined as 64 µg/mL (≈ 220 µM) in experiment [1]; 16 µg/mL (≈ 55.1 µM) in experiment [2]; 64 µg/mL (≈ 220 µM) in experiment [3]; 64 µg/mL (≈ 220 µM) in experiment [4]; 64 µg/mL (≈ 220 µM) in experiment [5]; 64 µg/mL (≈ 220 µM) in experiment [6].
Take `C=C(C)[C@@H]1CC(=O)[C@]2(C)C/C=C(\C)CC/C=C(\C)CC[C@@H]12`: the MIC in experiment [1], in experiment [2], in experiment [3], in experiment [4], in experiment [5] and in experiment [6] was above 128 µg/mL each time.
With `C=C(C)[C@@H]1CC[C@]2(C)/C=C/[C@H](C)CC/C=C(\C)CC[C@@H]12`, the MIC in experiment [1], in experiment [2], in experiment [3], in experiment [4], in experiment [5] and in experiment [6] was above 128 µg/mL throughout.
